Laboratory results: ChEMBL document CHEMBL1667787, “Synthesis and in vitro cytotoxicity evaluation of some fluorinated hexahydropyrimidine derivatives” (Bioorg Med Chem Lett, 2011)

Test: Cytotoxicity against human COLO320 cells after 72 hrs by Alamar Blue assay
Type: functional, cell-based
Conditions: COLO 320, 72 h
How it was run: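 COLO 320 HSR cells (ATCC) kept in RPMI 1640 with 10% FBS, bicarbonate, pyruvate, Hepes and antibiotics at 37 °C, 5% CO2. Seeded 1 × 10^4 cells/well, attached 24 h, then exposed 72 h to compound or DMSO vehicle. AlamarBlue added 1:10, incubated overnight at 37 °C, fluorescence read at 560 nm excitation/590 nm emission. Triplicates, means; IC50 by linear regression.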

Row | SMILES | IC50 [µM]
1 | COc1ccc([C@H]2NC(=S)N[C@@](O)(C(F)(F)F)[C@@H]2C(=O)c2ccco2)cc1 | 11.5
2 | CCOC(=O)[C@@H]1[C@@H](c2ccc(F)cc2)NC(=S)N[C@@]1(O)C(F)(F)F | 75
3 | O=C(c1cccs1)[C@@H]1[C@@H](c2ccc3c(c2)OCO3)NC(=S)N[C@@]1(O)C(F)(F)F | 62.5
4 | CCOC(=O)[C@@H]1[C@@H](c2ccccc2Br)NC(=S)N[C@@]1(O)C(F)(F)F | 73
5 | COC(=O)[C@@H]1[C@@H](c2cccc(O)c2)NC(=S)N[C@@]1(O)C(F)(F)F | > 100
6 | COc1ccc([C@H]2NC(=S)N[C@@](O)(C(F)(F)F)[C@@H]2C(=O)c2cccs2)cc1 | 75
7 | O=C(c1ccco1)[C@@H]1[C@@H](c2ccc3c(c2)OCO3)NC(=S)N[C@@]1(O)C(F)(F)F | 67
8 | CCOC(=O)[C@@H]1[C@@H](c2cccc(O)c2)NC(=S)N[C@@]1(O)C(F)(F)F | > 100
9 | O=C(c1ccco1)[C@@H]1[C@@H](c2ccccc2)NC(=S)N[C@@]1(O)C(F)(F)F | 63
10 | CCOC(=O)[C@@H]1[C@@H](c2cccc(C#N)c2)NC(=S)N[C@@]1(O)C(F)(F)F | > 100
11 | O=C(c1ccc2ccccc2c1)[C@@H]1[C@@H](c2ccc3c(c2)OCO3)NC(=S)N[C@@]1(O)C(F)(F)F | 9.9
12 | CCOC(=O)[C@@H]1[C@@H](c2ccc3c(c2)OCO3)NC(=S)N[C@@]1(O)C(F)(F)F | 75
13 | O=C(c1cccs1)[C@@H]1[C@@H](c2cccc(O)c2)NC(=S)N[C@@]1(O)C(F)(F)F | 72
14 | CCOC(=O)C1=C(C(F)(F)F)NC(=S)NC1c1ccc2c(c1)OCO2 (stereo unspecified) | 12.2
15 | CCOC(=O)C1=C(C(F)(F)F)NC(SCC(=O)c2ccc(C(F)(F)F)cc2)NC1c1ccc2c(c1)OCO2 (stereo unspecified) | 8.1
16 | O=C(c1ccco1)[C@@H]1[C@@H](c2cccc(O)c2)NC(=S)N[C@@]1(O)C(F)(F)F | > 100
